Measurements taken from ChEMBL document CHEMBL1177889, “Synthesis of novel peptidomimetics as inhibitors of protozoan cysteine proteases falcipain-2 and rhodesain” (Eur J Med Chem, 2010).

How the values were obtained:
[1] = molecular target: T1, Falcipain 2 (Plasmodium falciparum) (UniProt Q9N6S8); test: Inhibition of Plasmodium falciparum falcipain-2 at 30 uM after 10 to 15 min
T1 sequence (whole entry): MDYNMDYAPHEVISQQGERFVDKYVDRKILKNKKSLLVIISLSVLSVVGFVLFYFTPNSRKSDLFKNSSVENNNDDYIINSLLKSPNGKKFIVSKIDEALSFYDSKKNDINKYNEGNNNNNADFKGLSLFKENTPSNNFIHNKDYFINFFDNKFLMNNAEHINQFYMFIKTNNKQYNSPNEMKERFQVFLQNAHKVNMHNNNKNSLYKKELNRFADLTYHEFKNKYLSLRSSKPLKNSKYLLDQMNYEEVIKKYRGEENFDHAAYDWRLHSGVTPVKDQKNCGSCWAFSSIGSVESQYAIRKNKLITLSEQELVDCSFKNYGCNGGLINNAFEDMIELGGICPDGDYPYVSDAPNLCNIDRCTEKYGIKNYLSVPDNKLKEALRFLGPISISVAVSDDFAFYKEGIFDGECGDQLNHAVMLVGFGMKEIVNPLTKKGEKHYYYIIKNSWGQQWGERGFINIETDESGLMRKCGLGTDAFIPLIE
In short: (§1)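 Single-concentration screen with Cbz-Phe-Arg-AMC at 40 µM (FP-2) or 10 µM (rhodesain). Hydrolysis product release read continuously over 10 min. DMSO served as negative control and E-64 as positive control. Inhibition expressed as percent versus DMSO.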

Falcipain 2 = molecular target: T2, Falcipain 2 (Plasmodium falciparum, UniProt Q9N6S8); test: Inhibition of Plasmodium falciparum falcipain-2 after 10 to 15 min
T2 sequence (Q9N6S8 whole entry): T1 sequence (whole entry)
In short: (§2)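 Recombinant enzymes, FP-2 expressed in E. coli. Run in 50 mM sodium acetate pH 5.5 with 10 mM DTT. Substrate Cbz-Phe-Arg-AMC at 40 µM for FP-2 and 10 µM for rhodesain. Fluorescence (ex 365/em 460) followed continuously for 10–15 min at room temperature. Kiapp taken from Dixon plots and corrected to Ki using Km 21.5 µM (FP-2) or 0.9 µM (rhodesain). Each assay run twice.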

Plasmodium falciparum = test: Antiplasmodial activity against Plasmodium falciparum FCBR infected in human RBC; type: functional, organism-based; conditions: FCBR/Columbia
Rhodesain = Rhodesain (Trypanosoma brucei rhodesiense, UniProt Q95PM0); test: Inhibition of Trypanosoma brucei rhodesiense rhodesain after 10 to 15 mins; in short: as §2
[2] = molecular target: Rhodesain (Trypanosoma brucei rhodesiense) (UniProt Q95PM0); test: Inhibition of Trypanosoma brucei rhodesiense rhodesain at 100 uM after 10 to 15 mins; in short: as §1
[3] = test system: Trypanosoma brucei brucei; test: Antitrypanosomal activity against Trypanosoma brucei brucei TC 221 after 48 hrs by alamar blue assay; conditions: TC 221, 48 h

Sequence of Rhodesain (Q95PM0 whole entry): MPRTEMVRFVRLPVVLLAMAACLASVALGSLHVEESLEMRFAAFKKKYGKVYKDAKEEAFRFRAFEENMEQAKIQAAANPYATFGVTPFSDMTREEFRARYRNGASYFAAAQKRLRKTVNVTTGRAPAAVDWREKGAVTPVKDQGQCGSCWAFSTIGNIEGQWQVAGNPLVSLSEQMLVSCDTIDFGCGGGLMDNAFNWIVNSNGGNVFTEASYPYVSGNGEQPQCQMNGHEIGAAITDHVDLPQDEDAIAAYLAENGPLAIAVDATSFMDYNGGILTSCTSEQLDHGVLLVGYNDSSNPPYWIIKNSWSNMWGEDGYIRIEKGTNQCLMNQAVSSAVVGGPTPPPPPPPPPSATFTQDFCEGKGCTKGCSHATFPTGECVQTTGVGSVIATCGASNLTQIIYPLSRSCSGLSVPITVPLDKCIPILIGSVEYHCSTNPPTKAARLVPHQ
Sequence of Rhodesain (Trypanosoma brucei rhodesiense) (Q95PM0 1-450): as the sequence (Q95PM0 whole entry) above

In the case of `O=C(CN1C(=O)[C@@H](COC(=O)Nc2ccc(Cl)cc2C(F)(F)F)N=C(c2ccccc2)c2ccccc21)N[C@H]1CC(=O)O[C@H]1OCc1ccccc1`, the inhibition [1] is reported as under 30%.
With `O=C(CN1C(=O)[C@@H](COC(=O)Nc2ccc(Cl)cc2C(F)(F)F)N=C(c2ccccc2)c2ccccc21)N[C@H]1CC(=O)O[C@@H]1OCc1ccccc1` the inhibition [1] was over 50%, the Ki (Falcipain 2) was 8.9 µM and the IC50 (Plasmodium falciparum) was 49.5 µM. The Ki (Rhodesain) was 0.8 µM.
`O=C(CN1C(=O)[C@@H](COC(=O)Nc2ccc(Cl)cc2C(F)(F)F)N=C(c2ccccc2)c2ccccc21)N[C@H]1CC(=O)OC1O` (some centres not stated) was tested, and the Ki (Falcipain 2) was 4 µM, the IC50 (Plasmodium falciparum) was over 100 µM and the inhibition [2] was 30%.
With `CC(C)C[C@H](NC(=O)[C@H]1O[C@@H]1C(=O)O)C(=O)NCCCCN=C(N)N` [E-64] the Ki (Falcipain 2) was 40.3 µM and the IC50 (Plasmodium falciparum) was 9.3 µM.
In the case of `CC(C)(C)S[C@H]1OC(=O)C[C@@H]1NC(=O)CN1C(=O)[C@@H](COC(=O)Nc2ccc(Cl)cc2C(F)(F)F)N=C(c2ccccc2)c2ccccc21`, the inhibition [1] is reported as over 50%, the Ki (Falcipain 2) is reported as 8.2 µM and the IC50 (Plasmodium falciparum) is reported as 28.5 µM. It also gave a Ki (Rhodesain) of 0.7 µM and an IC50 [3] of 14.2 µM.
With `NCCCC(N)(C(=O)O)C(F)F` (configuration not stated) [EFLORNITHINE] the IC50 [3] was 22.9 µM.
`CC(C)(C)S[C@@H]1OC(=O)C[C@@H]1NC(=O)CN1C(=O)[C@@H](COC(=O)Nc2ccc(Cl)cc2C(F)(F)F)N=C(c2ccccc2)c2ccccc21` showed an inhibition [1] of under 30%.
